Variants at the floor of the assay were thinned out.
B1: tRNA (parent)
chain: GUUCCGUUGGCGUAAUGGUAACGCGUCUCCCUCCUAAGGAGAAGACUGCGGGUUCGAGUCCCGUACGGAACG

Variants of: B1
Test: yeast fitness relative to wild type (ratio to wild type); higher = fitter; tRNA-Arg(CCU), competitive growth, 37 C, YPD
Procedure, shortened: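 Changes in genotype frequencies gave Darwinian fitness relative to wild type. Frequencies were read by 100-nucleotide paired-end sequencing of gene amplicons before and after pooled Saccharomyces cerevisiae strains, carrying tRNA-Arg(CCU) gene variants at the native locus, were competed in YPD at 37°C for 24 hours in six replicates. A genotype was kept only with ≥ 100 starting reads, and estimates < 0.5 were set to 0.5.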

Row | Variant | yeast fitness
1 | U8C G68C | 0.958
2 | U8C C30U C31A C33G C60A | 0.586
3 | U8C G10A U19C C34A C46U A65C | ≤ 0.5
4 | U8C A14G A70U | 0.59
5 | U8C A36C | 0.577
6 | U8C G38C | 0.799
7 | U8C G38A | 0.885
8 | U8C A20G C66A | ≤ 0.5
9 | U8C G9A G41C A69U | ≤ 0.5
10 | U8C A36U G38A A65C | 0.579
11 | U8C G52C | 0.639
12 | U8A U19G C24G U32A | ≤ 0.5
13 | U8C G9A U13A A15G A37U C46U G68A | ≤ 0.5
14 | U8C G63A | 0.864
15 | U8C A42U G63A A70G | ≤ 0.5
16 | U8A U26G C46G | ≤ 0.5
17 | U8C C27A G52A | ≤ 0.5
18 | U8C A45C C62G A65C | ≤ 0.5
19 | U8C A21U G56C G63A U64C G67C | ≤ 0.5
20 | U8C C22A C29G G44A U64G | ≤ 0.5
21 | U8C G23C C29G A45U C66U | ≤ 0.5
22 | U8C A70U | 0.994
23 | U8C G9C U13A G25A A40C A57C C61A G67A | ≤ 0.5
24 | U8C C11U G23A C31U A45C G48A G67A | ≤ 0.5

Row | Variant | yeast fitness
25 | U8C U13C A14C C30U A42G G50C C55U | 0.671
26 | U8C G41A | 0.92
27 | U8C A14G G23A | ≤ 0.5
28 | U8C A40C | 1.02
29 | U8C A40G | 0.877
30 | U8C A40U | 0.903
31 | U8C C49A G51U U59G C62A | ≤ 0.5
32 | U8C C31A A42G A57U U59A | ≤ 0.5
33 | U8C C22A G39A U47A | ≤ 0.5
34 | U8C C27G G44A | ≤ 0.5
35 | U8C G9A A40C A45G A57G | ≤ 0.5
36 | U8C C22A U47A | ≤ 0.5
37 | U8C A43C C49G A57G | ≤ 0.5
38 | U8C G23A C34A A42U C46A A57C G67C | ≤ 0.5
39 | U8C A21U C34A A40C | 0.627
40 | U8C A40G A43C A69U | ≤ 0.5
41 | U8C G50A A65C | 0.603
42 | U8C C60U | 0.832
43 | U8C C60G | 0.705
44 | U8C G12A G51A C66A | ≤ 0.5
45 | U8C A20C | 0.985
46 | U8C A20G | 0.941
47 | U8C A20U | 0.92
48 | U8C C11U G58U C61A | ≤ 0.5

Row | Variant | yeast fitness
49 | U8A U47C | 0.723
50 | U8A U47A | 0.619
51 | U8A U28C C33A | ≤ 0.5
52 | U8C G10A C11G G12C C29G | ≤ 0.5
53 | U8C G44C | 0.911
54 | U8C G12A G18A A37C C55A C60G G63C | ≤ 0.5
55 | U8C A15C A45C C62G | 0.535
56 | U8A U26G C29A C46U G58A | ≤ 0.5
57 | U8C A40U A45G | 0.527
58 | U8C C24G G67U | ≤ 0.5
59 | U8C C24U A45G C46G C55G | ≤ 0.5
60 | U8C G23A C30G C61A G67A | ≤ 0.5
61 | U8C A45C A65C | ≤ 0.5
62 | U8C A14G C24G C31U C55A | ≤ 0.5
63 | U8A U28C U47A | ≤ 0.5
64 | U8A U64A A65C G68A | ≤ 0.5
65 | U8C C27U G41C C61G | 0.551
66 | U8C A43G A70C | 0.74
67 | U8C A36C G41A G68A A69C | ≤ 0.5
68 | U8C C31A G41A | ≤ 0.5
69 | U8C A37C C49G | ≤ 0.5
70 | U8C U13A G51A | 0.53
71 | U8C G18A C27U | 0.531
72 | U8A U28A C31G A65U A69C | ≤ 0.5

Row | Variant | yeast fitness
73 | U8C A21U C27U G38C C61G | 0.553
74 | U8A U32C G44C C62U | ≤ 0.5
75 | U8A U32G A37G U54G G56A | ≤ 0.5
76 | U8C C30U C31A C33G A42G C60A | ≤ 0.5
77 | U8C G17A G41C A65C | ≤ 0.5
78 | U8C G17A G41C A65U | ≤ 0.5
79 | U8C G23C C29G A45U | ≤ 0.5
80 | U8C A21G | 1.03
81 | U8C G18A C24A A37G A57G A69G | ≤ 0.5
82 | U8C A20U A21U U26G C31A A45U | 0.54
83 | U8C G56A A69C | 0.836
84 | U8C G10A A40G A65G G67A | ≤ 0.5
85 | U8C A14U A42C G52A G56C | ≤ 0.5
86 | U8C G50C C55A C60A | ≤ 0.5
87 | U8C G18U A21C G63A | ≤ 0.5
88 | U8C C30G A69C | ≤ 0.5
89 | U8C A14U C34G C46A C62U A69C | ≤ 0.5
90 | U8C G39C | 0.67
91 | U8C G39A | 0.874
92 | U8C G23C C29G | ≤ 0.5
93 | U8A U35A G44C A45U | 0.64
94 | U8C G44A G48A C49A U59A | 0.524
95 | U8C C11U A15C A21G C24G U28A | ≤ 0.5
96 | U8C G9U C29A C34G A36G A40C U47A U64C | ≤ 0.5

Row | Variant | yeast fitness
97 | U8C G23A C30G | ≤ 0.5
98 | U8C G9A U59A A70G | ≤ 0.5
99 | U8C A20U C30G A37G G44A | ≤ 0.5
100 | U8C G67U | 0.862
101 | U8C C33G A43C | ≤ 0.5
102 | U8C A15C U32A A70C | ≤ 0.5
103 | U8C G25A | 0.931
104 | U8C C11U C31U | 0.576
105 | U8C C11A A43U G48C C60G | ≤ 0.5
106 | U8C C22G C49U | 0.726
107 | U8C C33G C34G C46U | ≤ 0.5
108 | U8C A14G G23U A65C | ≤ 0.5
109 | U8C G10A U19C G41A U47C | 0.537
110 | U8C G25C C33A C61U | ≤ 0.5
111 | U8C C27U G51A A57U | 0.541
112 | U8C A14G C49U C61U | ≤ 0.5
113 | U8C C22A A36C G63C | ≤ 0.5
114 | U8C C29U U35G | ≤ 0.5
115 | U8C A20C A21C A36U A45C | ≤ 0.5
116 | U8C G23A | 0.793
117 | U8C C30G C31G A65C | 0.527
118 | U8C C34U A45C A69C A70C | ≤ 0.5
119 | U8C C11G A15U A20G A21G G38C C60G | 0.568
120 | U8C C11G G18C C49A A70C | ≤ 0.5

Row | Variant | yeast fitness
121 | U8C A15U C33G C62G | ≤ 0.5
122 | U8C A15C G63A | ≤ 0.5
123 | U8C A36G A70C | 0.644
124 | U8C A43G | 0.93
125 | U8C A43U | 1.03
126 | U8C A20C G56A C61U | 0.532
127 | U8C C31G G50C G56C | ≤ 0.5
128 | U8C G17C C31A G68A | ≤ 0.5
129 | U8C A21U C24U U32A C55G | ≤ 0.5
130 | U8C G9C A21C C24G U32G G38A | ≤ 0.5
131 | U8C A14C A43G | ≤ 0.5
132 | U8C A20U U28A C62U G67U | ≤ 0.5
133 | U8C A15U G25A C34G U54A A65U | 0.541
134 | U8C A45C G56A | 0.798
135 | U8A U26G C29A C46U G58A G63A | ≤ 0.5
136 | U8C A45G C49A | 0.574
137 | U8C C22G C49U G63A U64C | ≤ 0.5
138 | U8C G52A G67A | ≤ 0.5
139 | U8C C30A G48A | 0.731
140 | U8C G23C C29G A36G A45U | ≤ 0.5
141 | U8C A14G A20U C30G A37G G44A | ≤ 0.5
142 | U8C C31G G50A | 0.615
143 | U8C C33G A43C C66A | ≤ 0.5
144 | U8C A15U C22G C31U A57C U64A G68A | ≤ 0.5

Row | Variant | yeast fitness
145 | U8C C22A C46A A65U | ≤ 0.5
146 | U8C G12A C62A | ≤ 0.5
147 | U8C G50A C66A | ≤ 0.5
148 | U8C A15G G38C U64A G68A A69C | ≤ 0.5
149 | U8C C62U | 0.881
150 | U8C G9A A40C | 0.672
151 | U8C G17A U54A G56C | ≤ 0.5
152 | U8C C27U C49U G52A C60A | ≤ 0.5
153 | U8C C11G G25A C60A C62U G68C | ≤ 0.5
154 | U8C C24G G50A | ≤ 0.5
155 | U8A U59A C66G A70C | ≤ 0.5
156 | U8C C29U G39C A40U | ≤ 0.5
157 | U8C C11A U19G A36G U54C A69C | ≤ 0.5
158 | U8C C11A G25C U28A A40U | ≤ 0.5
159 | U8C G25A A37G A40G | ≤ 0.5
160 | U8C C31A G52C A65U | ≤ 0.5
161 | U8C A21U G39C G50A | ≤ 0.5
162 | U8C A42G C55A | ≤ 0.5
163 | U8C G44A U53C A70U | ≤ 0.5
164 | U8C G39C U47C U59C | ≤ 0.5
165 | U8C A15U U16A U26A | ≤ 0.5
166 | U8C G44A U53C C55A A70U | ≤ 0.5
167 | U8C C31U A43U G48A U53A | ≤ 0.5
